Test results as given in ChEMBL document CHEMBL2401620, “Molecular design, synthesis and biological evaluation of BP-O-DAPY and O-DAPY derivatives as non-nucleoside HIV-1 reverse transcriptase inhibitors” (Eur J Med Chem, 2013).

Columns and labels:
[1] = system: Human immunodeficiency virus 1; experiment: Antiviral activity against HIV1 3B infected in human MT4 cells assessed as inhibition of virus-induced cytopathic effect after 5 days by MTT assay; type: functional, organism-based; conditions: Human immunodeficiency virus 1, 3B, MT4, 120 h
How it was run: (§1)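 MT-4 cells, spun 5 min at 220 g, resuspended at 6 × 10⁵ cells/mL, infected with virus stock at 100-300 CCID50. Serial 5-fold compound dilutions were added at the start, in triplicate wells. After 5 days, viability was read by MTT reduction at 540 and 690 nm.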

[2] = system: Human immunodeficiency virus 2; experiment: Antiviral activity against HIV2 ROD infected in human MT4 cells assessed as inhibition of virus-induced cytopathic effect after 5 days by MTT assay; type: functional, organism-based; conditions: Human immunodeficiency virus 2, ISOLATE ROD, MT4, 120 h; how it was run: as §1
[3] = Selectivity index, ratio of CC50 for human MT4 cells to EC50 for HIV1 3B; type: toxicity, cell-based; conditions: read-out: Ratio CC50/EC50
How it was run: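 SI is CC50 in mock-infected MT-4 cells divided by EC50 against HIV-1 IIIB. Both come from the same 5-day MTT assay, with serial 5-fold dilutions in triplicate wells.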

[4] = system: Human immunodeficiency virus 1; experiment: Antiviral activity against HIV1 RES056 expressing RT K103N/Y181C mutant infected in human MT4 cells assessed as inhibition of virus-induced cytopathic effect after 5 days by MTT assay; type: functional, organism-based; conditions: Human immunodeficiency virus 1, RES056, MT4, 120 h
How it was run: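 MT-4 cells, exponentially growing, spun 5 min at 220 g and resuspended at 6 × 10⁵ cells/mL, then infected with 100-300 CCID₅₀ virus stock. Serial 5-fold compound dilutions were added from 10× stocks, in triplicate alongside mock-infected wells. Viability was read by MTT at 540 and 690 nm. EC₅₀ is the concentration giving 50% protection from cytopathic effect, using median OD of three wells.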

[5] = Cytotoxicity against human MT4 cells after 5 days by MTT assay; type: cell-based
How it was run: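 Mock-infected MT-4 cells at 6 × 10⁵ cells/mL received medium instead of virus, with serial 5-fold compound dilutions in triplicate. After 5 days, viability was read by MTT at 540 and 690 nm.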

[6] = target: Human immunodeficiency virus type 1 reverse transcriptase (Human immunodeficiency virus 1, UniProt Q72547); experiment: Inhibition of recombinant wild type HIV1 RT using poly(rA)/oligo(dT)16 as template after 40 mins by spectrofluorometric analysis
[7] = system: Human immunodeficiency virus 1; experiment: Ratio of delavirdine EC50 to compound EC50 for HIV1 3B; type: functional
[8] = system: Human immunodeficiency virus 1; experiment: Ratio of nevirapine EC50 to compound EC50 for HIV1 3B; type: functional
[9] = target: Human immunodeficiency virus type 1 reverse transcriptase (Human immunodeficiency virus 1, UniProt Q72547, K103N/Y181C); experiment: Inhibition of HIV RT K103N/Y181C mutant by cell based assay
How it was run: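 Serial 5-fold compound dilutions in triplicate wells, with parallel mock-infected wells. After 5 days, viability was read by MTT reduction at 540 and 690 nm. The median OD of three wells gave EC₅₀, the concentration giving 50% protection from viral cytopathic effect.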

| SMILES | EC50 [1] | EC50 [2] | selectivity ratio [3] | EC50 [4] | CC50 at 120 h [5] | IC50 [6] | Ratio EC50 [7] | Ratio EC50 [8] | EC50 [9] |
| --- | --- | --- | --- | --- | --- | --- | --- | --- | --- |
| Cc1ccc(C(=O)c2cc(Cl)ccc2Oc2ccnc(Nc3ccc(C#N)cc3)n2)cc1 | > 1710 nM | > 1.71 µM | < 1 | > 1.71 µM | 1.71 µM | – | – | – | – |
| Cc1cc(C)cc(C(=O)c2cc(Cl)ccc2Oc2ccnc(Nc3ccc(C#N)cc3)n2)c1 | 790 nM | > 28.8 µM | 36 | > 28.8 µM | 28.8 µM | 3.22 µM | – | – | – |
| Cc1ccccc1C(=O)c1cc(Cl)ccc1Oc1ccnc(Nc2ccc(C#N)cc2)n1 | 1360 nM | > 28.8 µM | 21 | > 28.8 µM | 28.8 µM | 3.45 µM | – | – | – |
| COc1ccc(C(=O)c2ccccc2)c(Oc2ccnc(Nc3ccc(C#N)cc3)n2)c1 | > 760 nM | > 0.76 µM | < 1 | > 0.76 µM | 0.76 µM | – | – | – | – |
| N#Cc1ccc(Nc2nccc(Oc3ccc(C(=O)c4ccc(O)cc4)cc3)n2)cc1 | 2720 nM | > 19.4 µM | 7 | > 19.4 µM | 19.4 µM | 7.13 µM | – | – | – |
| N#Cc1ccc(Nc2nccc(Oc3ccc(OCc4ccccc4)cc3)n2)cc1 | 46100 nM | > 317 µM | > 7 | > 317 µM | > 317 µM | 31 µM | – | – | – |
| COCCc1ccc(Oc2ccnc(Nc3ccc(C#N)cc3)n2)cc1 | 260 nM | ≥ 46.2 µM | 359 | ≥ 93.2 µM | 93.2 µM | 2.69 µM | – | – | – |
| Cc1ccc(C(=O)c2cc(Cl)ccc2Oc2cc(C)nc(Nc3ccc(C#N)cc3)n2)cc1 | > 26600 nM | > 26.6 µM | < 1 | > 26.6 µM | 26.6 µM | – | – | – | – |
| Cc1cc(C)cc(C(=O)c2cc(Cl)ccc2Oc2cc(C)nc(Nc3ccc(C#N)cc3)n2)c1 | > 37100 nM | > 37.1 µM | < 1 | > 37.1 µM | 37.1 µM | – | – | – | – |
| Cc1cc(Oc2ccc(Cl)cc2C(=O)c2ccccc2C)nc(Nc2ccc(C#N)cc2)n1 | > 4240 nM | > 4.24 µM | < 1 | > 4.24 µM | 4.24 µM | – | – | – | – |
| COc1ccc(C(=O)c2ccccc2)c(Oc2cc(C)nc(Nc3ccc(C#N)cc3)n2)c1 | > 4900 nM | > 4.9 µM | < 1 | > 4.9 µM | 4.9 µM | – | – | – | – |
| Cc1cc(Oc2ccc(C(=O)c3ccc(O)cc3)cc2)nc(Nc2ccc(C#N)cc2)n1 | ≥ 5180 nM | > 32 µM | ≤ 6 | > 32 µM | 32 µM | 16.9 µM | – | – | – |
| Cc1cc(Oc2ccc(OCc3ccccc3)cc2)nc(Nc2ccc(C#N)cc2)n1 | 4310 nM | > 27.7 µM | 6 | > 27.7 µM | 27.7 µM | 17.4 µM | – | – | – |
| COCCc1ccc(Oc2cc(C)nc(Nc3ccc(C#N)cc3)n2)cc1 | 790 nM | > 13.8 µM | 18 | > 13.8 µM | 13.8 µM | 11.6 µM | – | – | – |
| Cc1ccc(C(=O)c2cc(Cl)ccc2Oc2nc(Nc3ccc(C#N)cc3)ncc2C)cc1 | 3790 nM | > 0.83 µM | < 1 | > 0.83 µM | ≥ 0.83 µM | – | – | – | – |
| Cc1cc(C)cc(C(=O)c2cc(Cl)ccc2Oc2nc(Nc3ccc(C#N)cc3)ncc2C)c1 | 1480 nM | > 13.4 µM | 9 | > 13.4 µM | 13.4 µM | 3.06 µM | – | – | – |
| Cc1ccccc1C(=O)c1cc(Cl)ccc1Oc1nc(Nc2ccc(C#N)cc2)ncc1C | 1090 nM | > 24.2 µM | 22 | > 24.2 µM | 24.2 µM | 5.23 µM | – | – | – |
| COc1ccc(C(=O)c2ccccc2)c(Oc2nc(Nc3ccc(C#N)cc3)ncc2C)c1 | ≥ 3510 nM | > 7.42 µM | ≤ 2 | > 7.42 µM | 7.42 µM | – | – | – | – |
| Cc1cnc(Nc2ccc(C#N)cc2)nc1Oc1ccc(C(=O)c2ccc(O)cc2)cc1 | 3610 nM | > 296 µM | > 82 | > 296 µM | > 296 µM | 5.21 µM | – | – | – |
| Cc1cnc(Nc2ccc(C#N)cc2)nc1Oc1ccc(OCc2ccccc2)cc1 | > 170000 nM | > 170 µM | 29 | > 170 µM | 170 µM | – | – | – | – |
| COCCc1ccc(Oc2nc(Nc3ccc(C#N)cc3)ncc2C)cc1 | 60 nM | > 347 µM | > 6260 | > 347 µM | > 347 µM | 1.27 µM | 1.8 | 1.8 | – |
| CC(C)Nc1cccnc1N1CCN(C(=O)c2cc3cc(NS(C)(=O)=O)ccc3[nH]2)CC1 [DELAVIRDINE] | 110 nM | > 36.2 µM | – | > 36.2 µM | > 36.2 µM | – | – | – | – |
| O=C1Nc2ccc(Cl)cc2[C@@](C#CC2CC2)(C(F)(F)F)O1 [EFAVIRENZ] | 10 nM | > 6.34 µM | – | – | > 6.34 µM | – | – | – | – |
| Cc1ccnc2c1NC(=O)c1cccnc1N2C1CC1 [NEVIRAPINE] | – | > 15 µM | – | 5.12 µM | > 15 µM | – | – | – | – |
| Cc1cc(/C=C/C#N)cc(C)c1Nc1ccnc(Nc2ccc(C#N)cc2)n1 [RILPIVIRINE] | – | – | – | – | – | – | – | – | 0.8 nM |
| Cc1cn([C@H]2C[C@H](N=[N+]=[N-])[C@@H](CO)O2)c(=O)[nH]c1=O [ZIDOVUDINE] | 10 nM | 0.01 µM | > 14400 | 0.01 µM | > 93.5 µM | – | – | – | – |
